The record followed here is ChEMBL document CHEMBL1138266, “Design, synthesis, and biological evaluation of a 1alpha,25-dihydroxy-19-norvitamin D3 analogue with a frozen A-ring conformation” (J Med Chem, 2007).

Active and inactive are the calls of the source. The calls are words filed in the database; no cut-off is given here. A value given as a limit tells only on which side of the number the result lay.

Test [1] relates to Mus musculus. Put plainly: Increase in serum calcium in vitamin D deficient CD1 mouse at 181.5 […], ip after 24 hrs. It counts as functional, organism-based. The gist of the method:
(§1)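 Female CD-1 mice, 6 weeks old on arrival, were fed a purified vitamin D-deficient diet for 17 weeks (n=3/group). They got a single intraperitoneal injection in 95:5 propylene glycol/ethanol vehicle. Blood was drawn predose and at multiple later times. Serum was diluted in 0.1% lanthanum chloride and calcium read by atomic absorption, reported as change from baseline.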

For test [2], the system named is Mus musculus. Nature of the test: Increase in serum calcium in vitamin D deficient CD1 mouse at 5.4 […], ip after 24 hrs. In kind it is functional, organism-based. In outline:
as §1

The target in test [3] is T1, Vitamin D3 receptor (Rattus norvegicus) (UniProt P13053).
T1 sequence (whole entry): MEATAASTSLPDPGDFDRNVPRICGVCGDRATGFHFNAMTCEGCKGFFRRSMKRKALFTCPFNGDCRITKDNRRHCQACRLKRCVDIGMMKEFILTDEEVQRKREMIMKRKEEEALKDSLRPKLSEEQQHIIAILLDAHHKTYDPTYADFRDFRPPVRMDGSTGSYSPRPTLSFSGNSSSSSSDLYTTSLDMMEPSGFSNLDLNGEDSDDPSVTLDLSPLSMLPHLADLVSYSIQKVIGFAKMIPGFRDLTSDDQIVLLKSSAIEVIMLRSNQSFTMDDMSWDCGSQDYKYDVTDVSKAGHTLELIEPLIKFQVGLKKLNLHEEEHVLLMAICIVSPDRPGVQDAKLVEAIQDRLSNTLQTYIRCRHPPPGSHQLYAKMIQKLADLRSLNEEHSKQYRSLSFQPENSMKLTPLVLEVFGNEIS
Nature of the test: (§2) Activity at VDR in rat osteosarcoma cells assessed as 24-hydroxylase transcription by reporter gene assay. In kind it is cell-based. In outline: (§3)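 Rat osteosarcoma cells stably carrying a 24-hydroxylase gene reporter plasmid, read as luciferase activity.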
For orientation: In a reporter assay the amount or activity of a reporter protein is the signal.

Test [4] relates to HL-60. Put plainly: Induction of differention of human HL60 cells into monocytes by NBT reduction assay. It counts as functional, cell-based.
In test [5] the test system is Mus musculus. Nature of the test: Increase in serum calcium in vitamin D sufficient CD1 mouse at 33.3 ug/kg, ip. In kind it is functional, organism-based. The gist of the method:
(§4)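 Female CD-1 mice, 6-7 weeks old, were group-housed on a purified diet with 0.47% calcium and acclimated 5-7 days. Each got a single dose (n=5-6/group). Serum calcium was measured by atomic absorption after 0.1% lanthanum chloride dilution. Analysis was one-way ANOVA with pairwise comparisons.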

The target in test [6] is T2, Vitamin D3 receptor (Rattus norvegicus, UniProt P13053).
T2 sequence (P13053 whole entry): T1 sequence (whole entry)
Nature of the test: Displacement of 1-alpha,25-dihydroxyvitamin from rat recombinant VDR. The gist of the method:
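Competitive binding against radiolabeled 1α,25-(OH)2D3 at 1 nM. Run in duplicate on two separate occasions.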

Test [7] concerns HL-60. Nature of the test: Ratio of ED50 for drug to 1-alpha,25-dihydroxyvitamin for HL60 cells differentiation by NBT reduction assay. In kind it is functional, Homo sapiens. In outline: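 Human HL-60 promyelocytes induced toward monocytic differentiation; maturation scored as percentage of cells reducing nitro blue tetrazolium. […] Experiment repeated in duplicate two times.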

Test [8] deals with Mus musculus. Nature of the test: Increase in serum calcium in vitamin D sufficient CD1 mouse at 150 ug/kg, ip. It counts as functional, organism-based. The gist of the method: as §4
Test [9] concerns Mus musculus. Nature of the test: Increase in serum calcium in vitamin D sufficient CD1 mouse at 50 ug/kg, ip. It counts as functional, organism-based. In outline: as §4
Test [10] relates to Mus musculus. Put plainly: Increase in serum calcium in vitamin D sufficient CD1 mouse at 33.3 ug/kg, po. It counts as functional, organism-based. The gist of the method:
as §4

Test [11] relates to Mus musculus. Put plainly: Increase in serum calcium in vitamin D sufficient CD1 mouse at 150 ug/kg, po. It counts as functional, organism-based. The gist of the method:
as §4

Test [12] has as its target T2, Vitamin D3 receptor. Described as §2. It counts as cell-based. The gist of the method:
as §3

Take `C=C1/C(=C\C=C2/CCC[C@]3(C)[C@@H]([C@H](C)CCCC(C)(C)O)CC[C@@H]23)C[C@@H](O)C[C@@H]1O`: the result in the test on Mus musculus [1] and in the test on Mus musculus [2] was Active.
What is called EC50 is the concentration that produces a half-maximal response. For orientation: Ki means the dissociation constant of the complex between target and ligand, obtained from inhibition or displacement. For `C[C@H](CCCC(C)(C)O)C1CC[C@H]2/C(=C/C=C3\C[C@@H](O)C4=CCCO[C@@H]4C3)CCC[C@]12C` (some centres not stated), the result in test [3] was inactive. Besides, the response in the test with HL-60 [4] was half-maximal at 1 µM (EC50). Further, the outcome with Mus musculus [1], in the test with Mus musculus [5], in the test on Mus musculus [8], with Mus musculus [2], in the test with Mus musculus [9] and with Mus musculus [10] was Active. Besides, the outcome with Mus musculus [11] was Active. Moreover, at Vitamin D3 receptor [6], the Ki came to 10 µM. Besides, the “Ratio ED50” value in the test with HL-60 [7] is recorded as over 1000.
With `C[C@H](CCCC(C)(C)O)C1CC[C@H]2/C(=C/C=C3/C[C@@H](O)C4=CCCO[C@@H]4C3)CCC[C@]12C` (some centres not stated), the EC50 on Vitamin D3 receptor [12] and in the test on HL-60 [4] was 0.1 µM in each case. Further, the inhibition constant Ki at Vitamin D3 receptor [6] is 0.03 µM. Besides, the “Ratio ED50” value in the test with HL-60 [7] is given as over 100.
